Experiment: Toxicity liver stage against HepG2, at 10uM
Format: cell-based
Design: test concentration 10 uM, cell line HepG2-A16-CD81EGFP
Settings: human, HepG2-A16-CD81EGFP cells; read-out: INHIBITION
Method in brief: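 Uninfected HepG2-A16-CD81EGFP cells, 3 × 10^3 per well, 1536-well, plated on prespotted compound at 10 μM final, parasite-free screening media added to match infected plates; puromycin 10 μM positive, DMSO 0.5% negative; run in parallel with 48 h PbLuc assay at 37 °C, 5% CO2; viability by CellTiter-Glo luminescence, normalized to controls.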

SMILES	cytotoxicity at 10 µM [%]
COc1ccc(C2=NOC(C(=O)N3CCCc4ccccc43)C2)cc1 (configuration not stated)	0.863
CCN(CC)C(=O)CSc1nnc(CCNC(=O)OC(C)(C)C)o1	12
COC(=O)c1cccc2nc([C@H]3CCN(C4CCN(C)CC4)C3)oc12	-3.54
CNC(=O)[C@@H](C1CCCCC1)N1CCC[C@H]1C(=O)NC1CC1	5.56
Cc1c(-c2ccccc2)nc2c(c(C)c(C)n2CCN(C)C)c1N	24.6
O=C(Nc1ncnc2c1CCC2)c1ccc2c(c1)OCO2	4.42
O=C1CCCC2(CCN(C(=O)c3cnccn3)CC2)N1	-12.9
O=C(NC1CCCC1)c1n[nH]c2c1CNCC2	0.582
CC(=O)N1CCCc2sc(C(=O)NC3CC3)nc21	-132
O=S(=O)(C1CC1)N1CCC2(CC1)COC(COc1ccccn1)C2 (configuration not stated)	3.35
COCc1ncn2c1CN(C(=O)c1ccc[nH]1)CC2	1.84
O=C(O)c1nc(SCc2ccc(F)cc2)ncc1Br	-3.11
CC(C)CC(NC(=O)Nc1ccc(F)c(Cl)c1)C(=O)O (configuration not stated)	8.19
COc1cccc(CNC(=O)CC2CSc3ncc(C)c(=O)n32)c1 (configuration not stated)	10.4
Cc1cc2nc(SCC(=O)N3CCCC3)n(C(C)C)c(=O)c2[nH]1	-7.53
Cc1cc(C2CCCN(S(=O)(=O)N(C)C)C2)ccn1 (configuration not stated)	21.4
CC[C@@H](Cn1ncc2ccccc2c1=O)NC(=O)c1cnc(C)cn1	7.92
CN(C)CC(=O)N1CCOCC(Cc2ccccn2)C1 (configuration not stated)	5.88
CNC(=O)c1cn[nH]c1C1CCCN1C(=O)c1ccccn1 (configuration not stated)	8.52
COCC(=O)N1CCN(C)C(=O)C(Cc2ccccc2-c2cccs2)C1 (configuration not stated)	-3.73
CNC(=O)c1cn[nH]c1C1CCCN1C(=O)c1cccnc1 (configuration not stated)	-23.3
O=C(Cc1ccccc1)N1CCOC(c2nc(-c3ncccn3)no2)C1 (configuration not stated)	-22.6
CN1CCc2nc(C3CCCN(C(=O)CC(C)(C)C)C3)ncc2C1 (configuration not stated)	-10.3

SMILES	cytotoxicity at 10 µM [%]
Cc1cc(C(F)(F)F)nc(N(C)Cc2c(C)noc2C)n1	-13.2
CS(=O)(=O)c1ccccc1-n1cc(NC(=O)CC(F)(F)F)cn1	1.42
Cc1ccc(OCCN(C)S(=O)(=O)N2CCOCC2)cc1	0.651
CC(SCCC(=O)NC(N)=O)c1cccc(F)c1 (configuration not stated)	5.28
Cc1cc(C)n(CC(C)CNC(=O)CCc2ccco2)n1 (configuration not stated)	-1.05
CC(C)OCCCNC(=O)CN1CCN(c2nccs2)CC1	3.44
CC(C)NC(=O)CNC(=O)c1csc(Cc2ccccc2F)n1	-4.44
O=C(NC1CCS(=O)(=O)C1)c1ccc(SCc2cscn2)cc1 (configuration not stated)	-1.23
CCC(CNC(=O)CCn1cncn1)N1CCc2ccccc2C1 (configuration not stated)	-137
CNC(=O)c1ccc(NC2CCN(CC(F)(F)F)C2=O)cc1Cl (configuration not stated)	-1.13
CC(C)N1CCC(CNC(=O)CCc2cc(F)ccc2F)C1 (configuration not stated)	-5.38
COC(=O)c1cccc(S(=O)(=O)Nc2ccc(F)c(C(N)=O)c2)c1	8.67
CN1CCC(C(=O)N2CCC(=Cc3cccc(F)c3)CC2)CC1=O (configuration not stated)	-2.19
N#Cc1cnc(NC2CCN(C(=O)C3CC3)CC2)c(Cl)c1	-7.32
CCS(=O)(=O)NC1CCCN(Cc2ccn(C)c(=O)c2)C1 (configuration not stated)	-1.82
Cc1nnc(C(C)Nc2ccc(OCCc3ccccc3)nc2)o1 (configuration not stated)	-4.08
COC(=O)N1CCC(Nc2ccc(Cl)c(C#N)n2)C1 (configuration not stated)	-3.44
CC(C)NC(=O)NCc1ccccc1NS(=O)(=O)c1ccccc1	9.6
CCNC(=O)NCc1ccnc(N(C)C)n1	-0.786
COc1cc(C2(C(=O)NCCn3ccnc3)CCCC2)ccc1C	8
O=C(c1cc2c([nH]c1=O)CCC2)N1CCCC1c1ccccc1 (configuration not stated)	-5.76
Cn1c(C(=O)N2CCC(C(N)=O)C2)c(Cl)c2ccccc21 (configuration not stated)	2.03
CC(CCO)Nc1cccc(C(F)(F)F)n1 (configuration not stated)	-2.8

SMILES	cytotoxicity at 10 µM [%]
CN(C)C(CNC(=O)c1ccc(-n2cnnn2)cc1)c1ccccc1Cl (configuration not stated)	-8.16
NC(=O)c1ccc(CNCC2CCN(CCO)CC2)cc1	-9.93
CCOC(=O)c1nc(CN2CCC(NC(=O)C(C)C)CC2)cs1	-2.98
O=C(c1c[nH]c2ncccc12)N1CCC(COc2ccccc2)CC1	14.4
O=C1CCC(C(=O)Nc2ccc(=O)n(Cc3ccc(Cl)c(Cl)c3)c2)N1 (configuration not stated)	-8.47
CC(C)c1ncc(Cl)c(C(=O)N2CCCN3CCCC3C2)n1 (configuration not stated)	-10.2
CC(=O)NCc1ccc(C(=O)Nc2ccc3c(c2)C(=O)NC3)cc1	0.202
CC(=O)Nc1cc(CN(C)C)ccc1C	-1.89
CC1c2cccn2CCN1C(=O)CCc1nc(C2CC2)no1 (configuration not stated)	-2.13
Cc1nc(C(C)C)sc1C(=O)NCC(C)(C)N1CCOCC1	-6.47
CCNC(=O)NC(=O)CN1CCOC(c2cccc(Br)c2)C1 (configuration not stated)	1.83
Cn1cccc(NC(=O)N2CCC(Cc3ccccc3)C2)c1=O (configuration not stated)	11.9
CN(CC(F)(F)F)C(=O)CNC(=O)Cc1ccc(O)cc1Cl	-1.11
CN1CCCC1CNC(=O)c1nnn(-c2ccc(F)cc2)c1C1CC1 (configuration not stated)	-15.9
Cc1cc(NS(=O)(=O)c2ccccc2F)ccc1-n1cccc1C(=O)O	-5.67
N#Cc1cccc(C(=O)NC2CCc3c(ccc(=O)n3CC3CC3)C2)c1 (configuration not stated)	0.908
CCC(CO)N(Cc1cccc(O)c1)Cc1ccccc1C (configuration not stated)	-8.22
O=C1[C@@H]2C[C@H](O)CCN2C(=O)CN1CCSc1ccccn1	-2.96
CCC(C)N(Cc1cccnc1)Cc1cc2c(cc1OC)OCO2 (configuration not stated)	3.17
COc1cnc(N2C[C@@H](CN3CCOCC3)C[C@H](CO)C2)nc1	-6.16
O=C(NCCc1cscn1)c1coc(CN2CCOCC2)c1	-3.7
CN(C)CC1(O)CCCN(c2noc(-c3ccccc3)n2)CC1 (configuration not stated)	0.0264
COCc1nc(C2CC2)nn1-c1cccc(F)c1	2.64

SMILES	cytotoxicity at 10 µM [%]
Cc1nc(C(=O)N2CCC(c3nnc(Cn4ccnc4)n3C)CC2)cs1	-127
CCn1c(N)nc2cc(C(=O)NCCc3ccncc3)cnc21	1.22
Cc1ccc(CN2C[C@@H](C(=O)O)[C@H](c3ccccn3)C2)o1	-3.88
Cc1csc(CNc2ccc(-c3nc(C4CC4)no3)cn2)n1	-16.2
Cc1nc2c(c(N[C@H](C(N)=O)C(C)C)n1)Cc1ccccc1OC2	4.71
O=C(NCCc1cccnc1)c1cn(CCN2CCNCC2)nn1	-7.82
Cc1nc(C)c(CC(=O)N2C[C@@H](C(=O)O)[C@H](c3ccncc3)C2)s1	-127
CCC[C@@H]1CN(Cc2ccccc2-c2ccco2)C[C@H]1NC(C)=O	20.9
COc1cccn(CC(=O)N(C)Cc2ccoc2)c1=O	-9.93
Cc1ccccc1CSc1nc(N)cc(N2CCOC(C(N)=O)C2)n1 (configuration not stated)	5.27
Cc1oc(C(=O)O)cc1S(=O)(=O)Nc1ccc(Cl)cc1F	-0.354
NC(=O)c1cc(C2CCCN(C(=O)CCc3ccccn3)C2)n[nH]1 (configuration not stated)	-8.47
CC(=O)N1CCN(C(=O)Nc2cnc3c(cnn3C(C)C)c2)CC1	-0.192
CC(C)c1nc(C2CCCN(C(=O)CCCn3ccnc3)C2)no1 (configuration not stated)	-17.2
O=C(CCc1ccccc1)N1CC(n2cncn2)C1	-15.7
CN(C)c1cc(CNC(=O)c2ccccc2S(C)(=O)=O)ccn1	-10.7
CS(=O)(=O)c1cccc(C(N)c2ccccc2)c1 (configuration not stated)	-19.3
CC(Cc1ccc(Cl)cc1)NC(=O)Nc1cnn(CC(N)=O)c1 (configuration not stated)	-5.86
Cc1csc(N2CCN(C(=O)NCCNc3ncccn3)CC2)n1	-18.8
CCOCC(O)CN1CCN(C(=O)C2CCCC2)CC1 (configuration not stated)	-13
Cc1ccc(N2CCCC(NCc3cccs3)C2)nn1 (configuration not stated)	-33
Cc1ccc(N2CCCC(NCc3ccc4c(c3)OCCO4)C2)nn1 (configuration not stated)	-20.1
CCc1ccsc1C(=O)N1CCN(CCN2C(=O)CCC2=O)CC1	-3.82

SMILES	cytotoxicity at 10 µM [%]
Cc1csc(C2CCCCN2C(=O)CN(C)C(C)C)n1 (configuration not stated)	-3.62
Cc1nn(C)c(N(C)C)c1CNCc1ccc(C(=O)N(C)C)cc1	-9.55
c1ccc(CCCN2CCOC(Cn3cccn3)C2)cc1 (configuration not stated)	9.11
CC1CN(C(=O)CN(Cc2ccco2)Cc2cccs2)CCO1 (configuration not stated)	-7.68
O=C(c1nn(-c2ccccc2F)cc1O)N1CCCC1	-4.99
Cc1ccc(-c2nnc(CN3CCOC(Cn4cccn4)C3)o2)cc1 (configuration not stated)	-8.06
CC1CN(c2ccc(CNC(=O)c3ccn(C)c(=O)c3)cn2)CCO1 (configuration not stated)	2.82
CC(C)n1ccnc1CN1CCCN(C(=O)COC2CCCC2)CC1	-0.602
O=c1n(CCSCc2ccccc2F)nc2ccccn12	0.168
CNC(=O)[C@@H](C1CC1)N1CCC[C@H]1C(=O)NCC(C)C	-2.45
CNC(=O)[C@@H]1CC[C@@H]2[C@@H](CCN2Cc2cn(C)c3ccccc23)O1	10.7
CC(C)NC1CCc2c(ccc(=O)n2CCN2CCCC2=O)C1 (configuration not stated)	9.52
c1cc(CN2CC[C@@H]3[C@@H](CO[C@H]3CN3CCOCC3)C2)cs1	-1.19
FC1(F)CCN(Cc2cccnc2)CC12CCN(c1cnccn1)C2 (configuration not stated)	2.6
Cc1ncsc1CN1C[C@H](OCc2ccncc2)[C@H]2OCCC[C@H]21	-139
O=C(CCn1c(C(F)(F)F)cc2cccnc21)N1CCOCC1	-22.6
OC(CN1CCN(Cc2ccccc2)CC1)C1CC1 (configuration not stated)	3.3
O=C([C@H]1COC[C@H]2CN(C3CCOCC3)C[C@H]21)N1CCC(F)CC1	-112
O=C(O)c1cc(C=Cc2ccccc2)ncn1	5.17
Cc1oc(C(C)C)cc1C(=O)N1C[C@@H]2CC[C@H]1CN(S(=O)(=O)N(C)C)C2	-127
